System: MS2 coat protein
Assay: apparent Kd, MS2 coat protein; higher = weaker binding; RNA-MaP array; FMN 200 µM where present
Method in brief: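 Designs were transcribed by stalled E. coli RNA polymerase on Illumina sequencing-chip clusters. They were titrated with SNAP-549-labelled MS2 coat protein from 0.7 or 1.5 nM, doubling to 3 µM, in 100 mM Tris-HCl pH 7.5, 80 mM KCl, 4 mM MgCl2, BSA, DTT, yeast tRNA and Tween-20, without and then with constant ligand. The apparent Kd is the median of filtered per-cluster fits after normalisation of green signal to red-channel RNA signal and control-cluster median Fmax.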

[1] = designed as: OFF switch for flavin mononucleotide, no ligand
[2] = ligand present: flavin mononucleotide, designed as: OFF switch for flavin mononucleotide
[3] = designed as: ON switch for flavin mononucleotide, no ligand
[4] = ligand present: flavin mononucleotide, designed as: ON switch for flavin mononucleotide

In the case of “UCGUUCCGUGUAGGAUAUUGGCCUUCUCUGGGCCGAGAAGGACAUGAGGAUCACCCAUGUAUGUUAUUAUCGCGCGUGGCGCAU”, the “apparent Kd” value [1] is reported as 26.9 nM and the “apparent Kd” value [2] is reported as 84.9 nM.
For “ACACGACAUGAGGAUCACCCAUGUGAGGAUAUCGAUCUACACUAUGCCCAUAGUCUCUCGAGAAGGCACACUAA”, the “apparent Kd” value [1] was 30.6 nM and the “apparent Kd” value [2] was 31.7 nM.
In the case of “GCCAACUUAUGAGGAUAUGGCACCUUAUUGGUGCCAGAAGGCAUGUGUAUUCACAUGAGGAUCACCCAUGUAUUAUAGUUGGCA”, the “apparent Kd” value [3] is reported as 498 nM and the “apparent Kd” value [4] is reported as 48.1 nM.
In the case of “AUCGACAGUGUCAGGAUAUCUCACCCGAGUGGGCGAGAGAAGGGACAUGAGGAUCACCCAUGUGCGUUCUCUAA”, the “apparent Kd” value [1] is reported as 27.5 nM and the “apparent Kd” value [2] is reported as 174 nM.
With “UGUUUUCAUGUAGGAUAUGCUUGUCGUAGAUACGCAGAAGGACAUGAGGAUCACCCAUGUUAAAGCGUCAGAGUAUAGAUUCUU” the “apparent Kd” value [1] was 17.9 nM and the “apparent Kd” value [2] was 45.6 nM.
With “GAAACCUAGUCAGGAUAUCGGGCAAUAAUUGCACGAGAAGGGACAUGAGGAUCACCCAUGUACACCUCUGGUGAGUCUCGCAGG” the “apparent Kd” value [1] was 24.4 nM and the “apparent Kd” value [2] was 73.6 nM.
For “GGUGAAUGAACAUGAGGAUCACCCAUGUACAGGAAACUGAAUGAGGAUAUCCAUAGCAAAGCUAUGGAGAAGGUAUGGGUCACC”, the “apparent Kd” value [3] was 40.5 nM and the “apparent Kd” value [4] was 44.9 nM.
“CGCACUAUACAUGAGGAUCACCCAUGUUAUUAUGAGAUAGUCAGAAGGCAUUGUUAGUGAUAUUAUGAGGAUAUGAAUAGUGCG” was tested, and the “apparent Kd” value [3] was 156 nM and the “apparent Kd” value [4] was 89.8 nM.
With “CCGGAGACGGGUAGCCUGACAUGAGGAUCACCCAUGUAAUACGAGGAUAUGGAUCCUAAUUGGAUCCAGAAGGUGUCAGGCUAC” the “apparent Kd” value [3] was 908 nM and the “apparent Kd” value [4] was 729 nM.
In the case of “GCAGGACAUGAGGAUCACCCAUGUUCAAAAUAUAGAGGAUAUGGAUACGGUAUAUCCGAACCAGAAGGCUACCUGC”, the “apparent Kd” value [3] is reported as 14.6 nM and the “apparent Kd” value [4] is reported as 14 nM.
In the case of “CAGGUCUGAGGAUAUCCAUCUUCAUACAUGAGGAUCACCCAUGUUUACCUCUGGGUUUUCGGAGAAGGCAGUUUUU”, the “apparent Kd” value [1] is reported as 354 nM and the “apparent Kd” value [2] is reported as 397 nM.
“AGCUGUGGCCGAGGAUAUCUGAACUUUCAAACCGAAAUAUAAUCGGACAUGAGGAUCACCCAUGUAGAGAAGGCGGUCUCAGCA” was tested, and the “apparent Kd” value [1] was 16 nM and the “apparent Kd” value [2] was 13.6 nM.
In the case of “CAGCGAAAGCUGAAUCUGUAGAGAGAGGAUAUACGUCAUAAGGUGCAAACAUGAGGAUCACCCAUGUAGAAGGCUCUCUACAGU”, the “apparent Kd” value [1] is reported as 55.8 nM and the “apparent Kd” value [2] is reported as 460 nM.
For “UGAAACUACGAGAAGGACAUGUGGUCCUUCAGUUACAUGAGGAUCACCCAUGUAGGAUAUCGUAGUUUCAGGAUCGUGAGAUCG”, the “apparent Kd” value [1] was 34.7 nM and the “apparent Kd” value [2] was 10.4 nM.
For “UGUCGGAGCAGAGGAUAUUACAUGAGGAUCACCCAUGUAUGAACCAAUAGCUGGUAACAGCAAUGUAAGAAGGCUGCUCCGACA”, the “apparent Kd” value [1] was 14.1 nM and the “apparent Kd” value [2] was 176 nM.
In the case of “CACAAUCUAUCUGAGGAUAUCAUGAAAAAAACAUGAGGAUCACCCAUGUGCAGGAAAACUGCAUAUGAGAAGGCAGAUAGAUUGG”, the “apparent Kd” value [3] is reported as 658 nM and the “apparent Kd” value [4] is reported as 28.3 nM.
For “GUACUGAGGCUUUGCUUUAGUCGUACAUGAGGAUCACCCAUGUAGGAUAUGGUAGGCUUUGCUUACCAGAAGGACAGAGUGAUC”, the “apparent Kd” value [1] was 168 nM and the “apparent Kd” value [2] was 85.7 nM.
With “GAUCCGGUCAAGAGGAUUUUGGAGUGAGAAGGGAGGCUGCUACAUGAGGAUCACCCAUGUGAUACUCAGGAUAUUAGUCUACUA” the “apparent Kd” value [3] was 215 nM and the “apparent Kd” value [4] was 155 nM.
“UGCAUGUAAGGAUAUGCAUCCGCCAAAGAACCGGCGCCACAGCAGAAGGUACAUGAGGAUCACCCAUGUGUCCC” was tested, and the “apparent Kd” value [1] was 15.1 nM and the “apparent Kd” value [2] was 29.1 nM.
With “UUGUUGUGAGGAUAUCCAAUAUAUGACAUGAGGAUCACCCAUGUUUCCACUCGUACCUCCGGAGAAGGCACUUAGU” the “apparent Kd” value [1] was 29.2 nM and the “apparent Kd” value [2] was 27.9 nM.
“CUGAGCUGAGGAUAUACAUGAGGAUCACCCAUGUGUUCCAGCUUGCGUACAGGCAGAUGUAGAAGGCAGUUCGG” was tested, and the “apparent Kd” value [1] was 41.4 nM and the “apparent Kd” value [2] was 102 nM.
With “UUAUUCAGAGGAUAUGCGCAUAGAUAAGACUUUUUUUCUUAACAUGAGGAUCACCCAUGUAGAAGGCUGUAAUU” the “apparent Kd” value [1] was 18.4 nM and the “apparent Kd” value [2] was 18.7 nM.
In the case of “ACGACGAAAGUCGAACGAUGAUCGAGAAGGACAUGAGGAUCACCCAUGUUCCCUGUAACAGGCAUGUAGGAUAUCGAUCAUCGA”, the “apparent Kd” value [1] is reported as 3.99 nM and the “apparent Kd” value [2] is reported as 7.18 nM.
For “ACUGACAUGAGGAUCACCCAUGUCUUGAAUAGGUCAAAUUCACAGGAUAUGCGCUUUGACAGGGCGCAGAAGGGUGAUGCAAUG”, the “apparent Kd” value [3] was 70.2 nM and the “apparent Kd” value [4] was 11.8 nM.
For “UUUAUGUCAGGAUAUGAGUCGUAGAACAAUAGUACUACGUCUCAGAAGGGACAUGAGGAUCACCCAUGUGCCUC”, the “apparent Kd” value [1] was 40.4 nM and the “apparent Kd” value [2] was 316 nM.
With “UUAUUUAUACAAGGAUAUCAAUUAUAUACAAUUCCUACAUGAGGAUCACCCAUGUUUUAUUUUUUUGAGAAGGUGUAUUGUCUG” the “apparent Kd” value [3] was 30.1 nM and the “apparent Kd” value [4] was 32.8 nM.
“CCAUGUUAGCAGGAUAUGCAAUUAUUCUUUUAAGCAGAAGGGCUUACAUGAGGAUCACCCAUGUAACAUUUCAU” was tested, and the “apparent Kd” value [1] was 17.3 nM and the “apparent Kd” value [2] was 85.4 nM.
